# NR2E3 ag-1 – agonists of human nuclear receptor NR2E3; Q9Y5X4; GST-NR2E3/biotin-RetCOR TR-FRET, 1536-well; inhibition of corepressor binding, % at 4.78 µM; hit rate 0.12% among 320,000;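 active = percent inhibition above the cutoff of mean plus 3 SD of all tested compounds, set per screening campaign, cut at about 20% in these data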;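 note: 0% = DMSO wells and 100% = biotin wells as full block of FRET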
# Target sequence (Q9Y5X4 whole entry, looked up): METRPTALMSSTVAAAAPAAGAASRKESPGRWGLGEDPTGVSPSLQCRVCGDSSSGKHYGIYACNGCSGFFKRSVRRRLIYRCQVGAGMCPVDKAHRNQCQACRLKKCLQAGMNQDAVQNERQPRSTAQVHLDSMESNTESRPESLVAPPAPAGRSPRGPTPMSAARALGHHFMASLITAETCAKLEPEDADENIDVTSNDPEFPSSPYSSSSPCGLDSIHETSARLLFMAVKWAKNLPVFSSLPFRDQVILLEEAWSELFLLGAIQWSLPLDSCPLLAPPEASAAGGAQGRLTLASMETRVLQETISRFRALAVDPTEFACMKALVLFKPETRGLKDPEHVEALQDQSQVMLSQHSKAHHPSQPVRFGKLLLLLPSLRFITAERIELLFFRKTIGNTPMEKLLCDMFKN
#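 system = GST-tagged NR2E3 plus biotinylated RetCOR corepressor | input = 1.35 nM GST-NR2E3 | also added = 7 nM biotin-RetCOR | schedule = 5 h incubation at 4 °C | measured by = TR-FRET with europium anti-GST and streptavidin-D2, 340 nm excitation | read-out = percent loss of FRET ratio relative to control wells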
# MsrA inh – bovine MsrA inhibition; purified bovine MsrA, absorbance read-out; inhibition, % at 15.5 µM; hit rate 0.75% among 360,000; in the data active = inhibition above about 4.5%;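 note: 0% = vehicle wells with enzyme and 100% = reference inhibitor wells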
# MsrA act – activates bovine MsrA enzyme. purified bovine MsrA, absorbance read-out. activation, % at 10.6 µM. hit rate 0.3% among 360,000. AID 602163; in the data active = activation above about 7.5%;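 note: 0% = vehicle and 100% = reference activator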
# NR2E3 ag-2 – human photoreceptor-specific nuclear receptor agonism. AID 602229. inhibition of corepressor binding, % at 3.98 µM. CHO-S Gal4-NCOR/VP16-NR2E3 two-hybrid, luciferase. Q9Y5X4. hit rate 0.35% among 360,000;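 active = inhibition above the mean of all tested compounds plus 3 SD, cut at about 70% in these data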;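 note: 0% = DMSO with NR2E3 transfected cells and 100% = cells lacking NR2E3 construct; higher means lower luciferase signal from less NR2E3 corepressor binding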
# GalR3 antagonist – antagonists of human GalR3; O60755; inhibition, % at 3 µM; HEK293 GalR3-CNG cAMP membrane potential fluorescence; galR3 body fused to GalR1 C-terminus; hit rate 0.44% among 360,000;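 active = inhibition above the screen-wide average plus 3 SD, cut at about 13% in these data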;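 note: forskolin and galanin both at EC90 stimulate the cells; cAMP rise reported by CNG channel membrane potential dye signal; 0% = forskolin plus galanin with DMSO and 100% = forskolin alone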
# NadD inh – inhibitors of Staphylococcus aureus NadD; hit rate 0.78% among 360,000; purified NadD enzyme, colorimetric absorbance read-out; inhibition, % at 20 µM; AID 602399; in the data active = inhibition above about 26%
# NR2E3 ag conf – NR2E3 agonism confirmed in two-hybrid assay. CHO-S mammalian two-hybrid NR2E3-NCOR, luciferase luminescence. AID 624378. shares compounds with NR2E3 ag-2. inhibition, % at 3.98 µM. hit rate 51% among 2,300;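 active = average inhibition above a cutoff equal to the mean inhibition of all tested compounds plus one SD, cut at about 70% in these data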;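 note: 0% = DMSO in NR2E3 cells and 100% = DMSO in cells lacking NR2E3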
# VP16 counter – GAL4-VP16 reporter inhibition in NR2E3 agonist counterscreen. shares compounds with NR2E3 ag-2. CHO-S GAL4-VP16 luciferase reporter, luminescence. inhibition, % at 3.98 µM. hit rate 29% among 2,300. AID 624379;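 active = mean inhibition above a cutoff equal to the average over all tested compounds plus one standard deviation, cut at about 70% in these data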;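 note: luciferase from a UAS reporter driven by GAL4-VP16 transactivation; 0% = DMSO with VP16-transfected cells and 100% = DMSO with cells lacking VP16; higher means less reporter light so more repression of VP16 activity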
# NadD conf – NadD (S. aureus) inhibition, single concentration confirmation. shares compounds with NadD inh. purified S. aureus NadD, colorimetric enzyme assay. inhibition, % at 20 µM. hit rate 13% among 2,000; in the data active = inhibition mostly above about 42%, no sharp cut-off; inactive = mostly below about 42%
# GalR3 conf – GalR3 (human) antagonism, confirmation | shares compounds with GalR3 antagonist | HEK293 GalR3 CNG cAMP biosensor, membrane potential fluorescence; galR3 fused to GalR1 carboxy tail; challenged with forskolin and galanin at EC90 | inhibition, % at 3 µM | hit rate 59% among 1,600 | AID 652245;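 active = inhibition above the primary screen's cutoff, the mean inhibition of all screened compounds plus 3 SD, cut at about 13% in these data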;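 note: 0% = forskolin plus galanin and 100% = forskolin alone with DMSO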
# HEK-CNG parental – parental cell agonism counter-screen for GalR3 antagonists | shares compounds with GalR3 antagonist | HEK293-CNG parental cells, cAMP membrane potential fluorescence; normalised: DMSO wells 0%, forskolin wells 100% | activation, % at 3 µM | hit rate 10% among 1,600; in the data active = activation above about 1.3%
# * = called active by the depositor; · = no result shown. Shown are actives, neighbours in structure and some others; about 2.5% of the full set was active somewhere.
SMILES,NR2E3 ag-1,MsrA inh,MsrA act,NR2E3 ag-2,GalR3 antagonist,NadD inh,NR2E3 ag conf,VP16 counter,GalR3 conf,HEK-CNG parental,others
O=S(=O)(Nc1cccc(-c2cn3cccnc3n2)c1)c1ccc(-c2ccccc2)cc1,4,2,-8,58,4,40*,56,60,·,·,NadD conf=41
O=C(NC(=O)c1cccc(Cl)c1)OC[C@@H]1CCCN2CCCCC12 (stereo partly specified),3,0,-3,7,2,-1,·,·,·,·,
Cc1[nH]n2c(=O)cc(-c3ccc([N+](=O)[O-])cc3)nc2c1-c1ccccc1,-1,1,-4,97*,-1,34*,99*,58,·,·,NadD conf=51*
Cc1csc2ncnc(N3CCN(C(=S)Nc4ccc(C(F)(F)F)cc4)CC3)c12,-2,0,0,66,67*,10,95*,83*,93*,1.8*,
COc1cc(NCCCCC(C)N)c2nccc(C)c2c1 (stereo unspecified),·,-1,1,-18,-2,-73,·,·,·,·,
CCCN(CCC)S(=O)(=O)c1ccc(C(=O)Nc2nnc(CSC)o2)cc1,-2,-1,4,56,0,4,53,23,·,·,
Cc1cc(N2C(=O)C(O)=C(C(=O)c3ccc(C)o3)C2c2cccc(Cl)c2)no1 (stereo unspecified),·,2,-9,-3,0,13,·,·,·,·,
Cc1ccc(-n2ncc3c(SCc4cccnc4)ncnc32)c(C)c1,·,0,-3,54,60*,-3,81*,63,98*,0,
Cc1ccnc(SCC(=O)Nc2sc3c(c2C#N)CCCC3)n1,2,-1,1,85*,43*,-4,92*,85*,95*,0,
O=C(c1ccc(Cl)cc1)N1CCN(c2ccc([N+](=O)[O-])c(NCc3cccnc3)c2)CC1,-4,0,-8,19,-3,9,·,·,·,·,
Cc1cc(-c2ccccc2)c2nncn2n1,-5,0,-1,0,-5,5,·,·,·,·,
O=C(Nc1ccc(Cl)cc1)c1nc[nH]c1C(=O)NCCCCNC(=O)c1[nH]cnc1C(=O)Nc1ccc(Cl)cc1,·,-1,0,-2,-5,30*,·,·,·,·,NadD conf=6
N#CC1=C(N)Oc2n[nH]c(-c3ccc(F)cc3)c2C1c1cccc(OC(=O)N2CCOCC2)c1 (stereo unspecified),-1,-1,-1,-42,8,10,·,·,·,·,
Cc1cccc(/C=N/NC(=O)c2cc(-c3cccnc3)nc3c2c(C)nn3-c2ccccc2)c1,1,-1,-4,-20,-12,37*,·,·,·,·,NadD conf=7
COc1ccc(CN(C)c2ccc(S(=O)(=O)N3CCN(C)CC3)cc2[N+](=O)[O-])cc1OC,3,0,0,94*,103*,-1,96*,85*,127*,0,
CC(CCCC(C)(C)O)NC(=O)c1cc(COc2ccc3ncccc3c2)on1 (stereo unspecified),0,-1,-4,62,15*,6,88*,75*,50*,0,
COc1ccc(N2CCN(C(=O)c3ccc4c(=O)n5c(nc4c3)CCCCC5)CC2)cc1,-3,0,0,-29,·,-2,·,·,·,·,
CCOC(=O)c1cnc(-n2nc(C)cc2C)nc1NC1CCCCC1,-1,1,-7,93*,34*,4,91*,66,73*,6.8*,
CCNc1nc(NCC)nc(-n2nc(C)cc2C)n1,1,0,-2,55,-4,-1,-5,-8,·,·,
CCOC(=O)C1=C(C)N=c2sc(=Cc3cc(Cl)c(OCC(=O)O)c(OC)c3)c(=O)n2C1c1ccccc1Cl (stereo unspecified),·,0,-9,9,-1,30*,·,·,·,·,NadD conf=23
CCN1/C(=C\c2ccc3cc(C)ccc3[n+]2CC)Sc2cc(C)c(C)cc21,·,1,-2,85*,59*,22,98*,87*,74*,6.3*,
O=C(Nc1nnc(-c2cccs2)o1)c1cc(-c2ccccc2)nc2ccccc12,0,2,-7,71*,-2,55*,99*,13,·,·,NadD conf=51*
COC(=O)C1=C(CN2CCc3ccccc32)NC(=O)NC1c1cc(C)ccc1C (stereo unspecified),1,-1,-4,9,0,30,·,·,·,·,
CC(C)(C)OC(=O)NCCCCCc1cn([C@@H](CO)C(=O)NCCCCCCCCCCC(=O)N2CCN(C(=O)OC(C)(C)C)CC2)nn1,3,0,2,66,88*,-3,83*,74*,102*,0,
CCCCCCSc1nnc(N)s1,4,-1,-8,16,-6,1,·,·,·,·,
SMILES,NR2E3 ag-1,MsrA inh,MsrA act,NR2E3 ag-2,GalR3 antagonist,NadD inh,NR2E3 ag conf,VP16 counter,GalR3 conf,HEK-CNG parental,others
CC(=O)Nc1ccccc1OCC(=O)c1cc(C)n(Cc2cccs2)c1C,0,0,0,90*,83*,-6,93*,73*,98*,0,
CCC(Oc1ccccc1)C(=O)Nc1ccc(S(=O)(=O)NCC2CCCO2)cc1 (stereo unspecified),-2,0,0,-5,-3,-7,·,·,·,·,
Cc1cc(-n2c(C)cc(C(=O)CSc3ncnc4ccccc34)c2C)no1,3,1,-13,92*,91*,5,97*,86*,3,0,
CC(C)(C)c1ccc(-n2ncc3c2CCCC3NC(=O)C2(C(N)=O)CC2)cc1 (stereo unspecified),-2,0,-3,100*,92*,3,92*,81*,114*,0,
N#CC1=C(N)OC2=C(C(=O)CC(c3ccccc3)C2)C1c1ccoc1 (stereo unspecified),0,0,-2,-10,-3,1,·,·,·,·,
CC(C)C(N)c1csc(Nc2cc(Oc3ccccc3)ncn2)n1 (stereo unspecified),·,1,0,-3,-6,-4,·,·,·,·,
COc1cccc(N2CC(C(=O)Nc3nnc(SCC(=O)Nc4cc(C)on4)s3)CC2=O)c1 (stereo unspecified),6,-1,-2,-39,0,41*,·,·,·,·,NadD conf=3
CCc1cc(C(=O)c2ccccc2OC)c(N)s1,1,1,-14,7,-4,3,·,·,·,·,
O=C(CCCN1C(=O)/C(=C/c2ccccc2Cl)SC1=S)NNC(=O)c1cccnc1,-1,1,-5,59,3,2,-1,35,·,·,

# Screening data (PubChem)
